Experimental data as given in the M2OR odorant receptor database.

How the values were obtained:
Conditions in all cases: stereoisomer not certain
[1] = tested on: O13C2 H6Q
Summary of the method: (§1)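 Transient luciferase assays in mammalian cell lines were common, though methods varied by source. The values come from published papers and their supplementary material, with extra details from the original authors when needed. Responsive refers to a measured signal the original authors judged statistically different from baseline, and non-responsive (inactive) to the remainder.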

[2] = tested on: O13C8 A19D
Summary of the method: as §1

[3] = tested on: O13C9 H17L V19G L23H
Summary of the method: as §1

[4] = tested on: O13C9 Q6H
Summary of the method: as §1

[5] = tested on: O13F1 F18S T254M
Summary of the method: as §1

[6] = tested on: O13F1 F18S
Summary of the method: as §1

[7] = tested on: O13G1 K46I M146L
Summary of the method: as §1

[8] = tested on: O13G1
Summary of the method: as §1

[9] = tested on: O13H1 Y266S
Summary of the method: as §1

[10] = tested on: O13J1
Summary of the method: as §1

Measured: odorant receptor agonist call;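 note: active if original authors judged signal statistically different from baseline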

O13G1, sequence (as listed by the source): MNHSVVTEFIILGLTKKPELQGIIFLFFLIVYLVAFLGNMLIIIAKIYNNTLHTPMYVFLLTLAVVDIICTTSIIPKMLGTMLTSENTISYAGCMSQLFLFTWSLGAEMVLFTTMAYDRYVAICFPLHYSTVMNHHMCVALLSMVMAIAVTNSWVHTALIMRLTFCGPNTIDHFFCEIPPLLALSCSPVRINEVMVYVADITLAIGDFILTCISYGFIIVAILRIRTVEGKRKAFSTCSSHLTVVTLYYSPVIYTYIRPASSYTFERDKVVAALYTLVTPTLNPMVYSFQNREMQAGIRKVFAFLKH
O13H1 Y266S, sequence (as listed by the source, stated change not applied): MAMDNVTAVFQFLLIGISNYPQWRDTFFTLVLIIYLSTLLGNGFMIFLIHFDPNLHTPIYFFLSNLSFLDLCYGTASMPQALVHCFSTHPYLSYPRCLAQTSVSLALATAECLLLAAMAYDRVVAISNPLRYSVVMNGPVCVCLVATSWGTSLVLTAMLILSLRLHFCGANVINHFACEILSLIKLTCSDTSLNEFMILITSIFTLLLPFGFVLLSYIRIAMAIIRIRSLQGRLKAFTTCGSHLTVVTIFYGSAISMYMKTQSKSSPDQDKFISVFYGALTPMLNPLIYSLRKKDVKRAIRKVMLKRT
O13C9 Q6H, sequence (as listed by the source): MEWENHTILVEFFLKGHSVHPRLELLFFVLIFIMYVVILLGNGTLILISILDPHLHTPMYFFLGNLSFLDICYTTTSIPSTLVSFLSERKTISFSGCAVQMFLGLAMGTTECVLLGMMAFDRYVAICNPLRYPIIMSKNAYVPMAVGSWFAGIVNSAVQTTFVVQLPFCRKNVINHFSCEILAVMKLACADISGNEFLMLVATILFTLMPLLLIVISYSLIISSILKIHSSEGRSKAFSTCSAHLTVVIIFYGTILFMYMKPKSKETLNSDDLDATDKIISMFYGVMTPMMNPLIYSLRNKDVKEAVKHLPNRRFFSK
O13J1, sequence (as listed by the source): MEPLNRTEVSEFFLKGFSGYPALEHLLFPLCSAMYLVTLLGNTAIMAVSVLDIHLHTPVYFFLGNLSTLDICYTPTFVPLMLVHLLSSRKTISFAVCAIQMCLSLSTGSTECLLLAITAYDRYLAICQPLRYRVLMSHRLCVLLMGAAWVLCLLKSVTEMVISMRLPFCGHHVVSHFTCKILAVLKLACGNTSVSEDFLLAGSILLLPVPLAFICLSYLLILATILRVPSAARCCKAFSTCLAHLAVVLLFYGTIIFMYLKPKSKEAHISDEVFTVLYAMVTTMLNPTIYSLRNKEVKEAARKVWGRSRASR
O13C2 H6Q, sequence (as listed by the source): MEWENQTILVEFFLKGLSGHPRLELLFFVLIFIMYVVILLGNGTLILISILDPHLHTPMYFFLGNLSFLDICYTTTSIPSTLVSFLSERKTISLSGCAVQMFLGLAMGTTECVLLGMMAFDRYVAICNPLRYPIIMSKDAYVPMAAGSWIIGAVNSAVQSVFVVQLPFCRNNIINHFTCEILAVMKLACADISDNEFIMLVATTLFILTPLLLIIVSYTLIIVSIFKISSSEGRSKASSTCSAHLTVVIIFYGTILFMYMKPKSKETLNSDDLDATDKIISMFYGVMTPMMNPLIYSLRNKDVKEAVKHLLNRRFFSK
O13F1 F18S, sequence (as listed by the source, stated change not applied): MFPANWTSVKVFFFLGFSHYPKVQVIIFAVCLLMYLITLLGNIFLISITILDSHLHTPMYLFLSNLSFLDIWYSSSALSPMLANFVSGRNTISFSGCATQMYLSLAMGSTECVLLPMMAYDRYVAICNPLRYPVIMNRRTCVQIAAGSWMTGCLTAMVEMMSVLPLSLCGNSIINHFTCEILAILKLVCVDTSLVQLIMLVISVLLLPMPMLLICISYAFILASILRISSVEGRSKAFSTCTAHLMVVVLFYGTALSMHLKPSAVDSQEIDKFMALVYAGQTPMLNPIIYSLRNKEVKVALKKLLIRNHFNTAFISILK
O13C8 A19D, sequence (as listed by the source, stated change not applied): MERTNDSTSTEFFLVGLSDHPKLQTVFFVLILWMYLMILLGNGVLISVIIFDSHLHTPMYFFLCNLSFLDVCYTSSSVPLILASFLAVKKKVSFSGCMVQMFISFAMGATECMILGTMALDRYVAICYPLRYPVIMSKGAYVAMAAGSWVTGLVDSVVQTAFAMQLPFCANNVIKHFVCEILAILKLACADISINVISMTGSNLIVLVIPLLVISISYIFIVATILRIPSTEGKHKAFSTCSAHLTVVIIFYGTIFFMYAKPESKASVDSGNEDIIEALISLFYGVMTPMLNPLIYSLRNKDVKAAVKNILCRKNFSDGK

C=CCOC(=O)Cc1ccccc1
inactive: all assays above
